From ChEMBL document CHEMBL2169833, “Solubility-driven optimization of phosphodiesterase-4 inhibitors leading to a clinical candidate” (J Med Chem, 2012)
≈ marks a conversion by molar mass, not a printed value.

What was measured:
[1] = Cmax in rat at 2.1 umol/kg, po; format: ADME, organism-based; design: dose 2.1 umol/kg, route oral; conditions: in vivo
Summary of the method: (§1)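 Rat PK after iv and po dosing, some compounds given as the potassium or sodium salt. Vehicle was PBS or 25/75 PEG200/PBS. Dose matched formulation strength: iv 1.05, 2.1 or 4.2 μmol/kg; po 2.1 or 4.2 μmol/kg. For some compounds iv and po used the same dose (2.1 or 4.2 μmol/kg).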

[2] = tested on: Rattus norvegicus; test: (§2) Oral bioavailability in rat at 2.1 umol/kg; format: ADME, organism-based; conditions: in vivo; summary of the method: as §1
[3] = tested on: Rattus norvegicus; test: (§3) AUC total in rat at 2.1 umol/kg, po; format: ADME, organism-based, Plasma; conditions: in vivo; summary of the method: as §1
[4] = Volume of distribution at steady state in rat at 2.1 umol/kg, iv; format: ADME, organism-based; conditions: in vivo, read-out: Vdss; summary of the method: as §1
[5] = Half life in rat at 2.1 umol/kg, po; format: ADME, organism-based; conditions: in vivo; summary of the method: as §1
[6] = tested on: Rattus norvegicus; test: Antiinflammatory activity in po dosed ovalbumin-sensitized Brown Norway rat assessed as inhibition of ovalbumin-induced eosinophil influx into BALF administered 2 hrs prior to ovalbumin-challenge measured after 24 hrs; format: functional
Summary of the method: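 Brown Norway rats were actively sensitized and dosed orally at 0.3, 1 or 3 mg/kg, or with vehicle PEG200:saline 1:1, 2 h before inhaled ovalbumin challenge. Saline-challenged rats served as controls. Eosinophils were counted in BAL fluid 24 h after challenge. Mean ± SEM, 5−10 animals per group. ED50 was estimated.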

[7] = target: 3',5'-cyclic-AMP phosphodiesterase 4D (Homo sapiens, UniProt Q08499); test: Inhibition of human PDE4D-mediated [3H]CAMP hydrolysis after 30 to 60 mins by scintillation proximity assay
Sequence of 3',5'-cyclic-AMP phosphodiesterase 4D (Q08499 whole entry): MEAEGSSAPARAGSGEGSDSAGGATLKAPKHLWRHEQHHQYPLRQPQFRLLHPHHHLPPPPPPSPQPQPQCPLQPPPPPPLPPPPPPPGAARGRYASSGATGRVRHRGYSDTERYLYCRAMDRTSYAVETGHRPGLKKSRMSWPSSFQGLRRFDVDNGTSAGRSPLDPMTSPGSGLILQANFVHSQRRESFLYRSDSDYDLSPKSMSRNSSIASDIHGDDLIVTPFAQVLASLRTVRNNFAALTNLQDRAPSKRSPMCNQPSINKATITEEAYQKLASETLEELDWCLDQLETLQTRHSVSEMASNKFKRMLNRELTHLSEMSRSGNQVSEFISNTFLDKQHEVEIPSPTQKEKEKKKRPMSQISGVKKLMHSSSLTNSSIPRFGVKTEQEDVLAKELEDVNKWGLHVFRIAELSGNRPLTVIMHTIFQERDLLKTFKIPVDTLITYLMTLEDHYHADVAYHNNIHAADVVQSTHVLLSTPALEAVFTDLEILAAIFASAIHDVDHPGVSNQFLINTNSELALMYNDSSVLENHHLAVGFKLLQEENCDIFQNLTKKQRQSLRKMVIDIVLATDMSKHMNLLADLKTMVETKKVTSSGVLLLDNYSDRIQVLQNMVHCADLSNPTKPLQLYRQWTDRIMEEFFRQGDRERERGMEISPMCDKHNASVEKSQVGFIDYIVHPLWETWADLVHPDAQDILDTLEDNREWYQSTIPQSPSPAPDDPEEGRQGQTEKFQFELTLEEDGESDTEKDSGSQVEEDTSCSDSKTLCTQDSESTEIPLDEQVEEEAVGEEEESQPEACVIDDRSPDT
Summary of the method: (§4)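 Enzyme was diluted in 10 mM Tris-HCl pH 7.5 with 1 mM EDTA to give 10–30% substrate hydrolysis. Substrate was [3H]-cAMP (0.1 μCi) with 1 μM cAMP. Inhibitors were tested at 10 concentrations with 1% DMSO, 30−60 min at room temperature, stopped with PDE SPA beads and counted. IC50 came from curves. Mean of ≥2 experiments in duplicate, SEM where n ≥ 3.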

[8] = target: 3',5'-cyclic-AMP phosphodiesterase 4A (Homo sapiens, UniProt P27815); test: Inhibition of human PDE4A-mediated [3H]CAMP hydrolysis after 30 to 60 mins by scintillation proximity assay; summary of the method: as §4
Sequence of 3',5'-cyclic-AMP phosphodiesterase 4A (P27815 whole entry): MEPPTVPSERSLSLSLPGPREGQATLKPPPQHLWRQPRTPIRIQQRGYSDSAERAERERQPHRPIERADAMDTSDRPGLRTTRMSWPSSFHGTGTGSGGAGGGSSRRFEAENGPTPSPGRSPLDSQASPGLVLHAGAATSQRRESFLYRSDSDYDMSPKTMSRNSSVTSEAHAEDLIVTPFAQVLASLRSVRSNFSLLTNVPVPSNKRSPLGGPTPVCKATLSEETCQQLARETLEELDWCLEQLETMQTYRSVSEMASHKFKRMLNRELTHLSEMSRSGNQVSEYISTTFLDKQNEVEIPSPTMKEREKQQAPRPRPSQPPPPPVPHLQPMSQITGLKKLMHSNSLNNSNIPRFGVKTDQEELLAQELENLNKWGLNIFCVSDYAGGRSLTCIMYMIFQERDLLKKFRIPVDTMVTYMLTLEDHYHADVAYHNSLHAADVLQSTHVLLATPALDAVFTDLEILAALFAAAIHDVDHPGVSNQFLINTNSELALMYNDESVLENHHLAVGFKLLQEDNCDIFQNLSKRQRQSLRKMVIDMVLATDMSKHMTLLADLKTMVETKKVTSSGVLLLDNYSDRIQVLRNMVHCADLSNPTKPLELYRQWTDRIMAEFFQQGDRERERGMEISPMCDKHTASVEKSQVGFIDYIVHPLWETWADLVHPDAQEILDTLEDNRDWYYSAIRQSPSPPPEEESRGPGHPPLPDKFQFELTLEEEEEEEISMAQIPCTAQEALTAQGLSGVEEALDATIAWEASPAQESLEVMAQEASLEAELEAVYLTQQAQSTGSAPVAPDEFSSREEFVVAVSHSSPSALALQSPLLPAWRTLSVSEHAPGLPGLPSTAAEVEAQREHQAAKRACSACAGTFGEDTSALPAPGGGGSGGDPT

[9] = Thermodynamic aqueous solubility of the compound at pH 6.8; format: physicochemical; conditions: buffer; for solubility thermodynamic: read-out: Therm_solubility
[10] = target: 3',5'-cyclic-AMP phosphodiesterase 4B (Homo sapiens, UniProt Q07343); test: Inhibition of human PDE4B-mediated [3H]CAMP hydrolysis after 30 to 60 mins by scintillation proximity assay; summary of the method: as §4
Sequence of 3',5'-cyclic-AMP phosphodiesterase 4B (Q07343 whole entry): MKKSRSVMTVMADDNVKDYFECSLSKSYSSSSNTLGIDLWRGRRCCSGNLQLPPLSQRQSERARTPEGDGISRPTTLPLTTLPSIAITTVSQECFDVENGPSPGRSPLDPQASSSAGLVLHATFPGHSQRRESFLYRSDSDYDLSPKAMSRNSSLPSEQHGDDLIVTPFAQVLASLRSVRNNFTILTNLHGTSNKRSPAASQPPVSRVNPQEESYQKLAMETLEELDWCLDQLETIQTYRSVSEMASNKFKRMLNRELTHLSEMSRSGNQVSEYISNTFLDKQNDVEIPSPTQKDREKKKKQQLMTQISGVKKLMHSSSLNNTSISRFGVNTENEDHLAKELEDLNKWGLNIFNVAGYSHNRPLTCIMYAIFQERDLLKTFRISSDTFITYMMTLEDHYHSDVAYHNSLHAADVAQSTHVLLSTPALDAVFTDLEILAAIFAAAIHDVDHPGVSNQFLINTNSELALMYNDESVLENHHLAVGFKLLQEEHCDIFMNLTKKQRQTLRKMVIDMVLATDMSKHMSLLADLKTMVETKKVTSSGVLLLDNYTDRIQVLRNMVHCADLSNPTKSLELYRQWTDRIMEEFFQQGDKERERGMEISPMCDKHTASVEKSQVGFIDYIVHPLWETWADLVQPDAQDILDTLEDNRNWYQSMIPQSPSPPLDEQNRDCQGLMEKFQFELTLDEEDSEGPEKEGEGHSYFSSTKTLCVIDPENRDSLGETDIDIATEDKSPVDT

[11] = target: Phosphodiesterase 4 (Homo sapiens, UniProt P27815+Q08499+Q07343+Q08493); test: Inhibition of PDE4 in human PBMC assessed as inhibition of LPS-induced TNFalpha production incubated for 10 mins prior to LPS-challenge measured after 20 hrs by sandwich ELISA
Summary of the method: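 Human PBMC were isolated from normal donors by Ficoll−Hypaque and grown at 1 × 10⁶ cells/mL in RPMI1640 with 10% FCS. Compound was preincubated 10 min, then LPS added (10 ng/mL, stock added). Cells were incubated 20 h at 37 °C in 5% CO₂. Supernatant TNF-α was measured by sandwich ELISA at OD405 (sensitivity ~10 pg/mL). IC50 came from inhibition curves.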

[12] = tested on: Mus musculus; test: Antiinflammatory activity in po dosed BALB/c mouse assessed as inhibition of LPS-induced neutrophil influx into BALF administered 1 hr prior to LPS-challenge measured after 3 hrs; format: functional
Summary of the method: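 Mice were given vehicle (PEG200:saline 1:1) or compound orally at 1−30 mg/kg, 1 h before LPS challenge. The control group got vehicle with PBS challenge. Animals were killed 3 h after challenge. Pooled from two experiments, 6−15 mice per group. Mann−Whitney test versus vehicle/LPS animals.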

[13] = tested on: Mustela putorius furo; test: Toxicity in ferret assessed as emesis at 0.075 to 4.8 mg/kg, po after 4 hrs; format: organism-based; design: dose 0.075-4.8 mg/kg, route oral; conditions: in vivo
[14] = Tmax in rat at 4.2 umol/kg, po; format: ADME, organism-based; conditions: in vivo; summary of the method: as §1
[15] = tested on: Rattus norvegicus; test: AUC total in rat at 4.2 umol/kg, po; format: ADME, organism-based, Plasma; conditions: in vivo; summary of the method: as §1
[16] = tested on: Rattus norvegicus; test: Oral bioavailability in rat at 4.2 umol/kg; format: ADME, organism-based; conditions: in vivo; summary of the method: as §1
[17] = Half life in rat at 4.2 umol/kg, po; format: ADME, organism-based; conditions: in vivo; summary of the method: as §1
[18] = tested on: Rattus norvegicus; test: Half life in po dosed rat; format: ADME, organism-based; conditions: in vivo; summary of the method: as §1
[19] = AUC total in po dosed rat; format: ADME, organism-based; conditions: plasma; summary of the method: as §1
[20] = Clearance in iv dosed rat; format: ADME, organism-based; conditions: in vivo; summary of the method: as §1
[21] = Tmax in po dosed rat; format: ADME, organism-based; conditions: in vivo; summary of the method: as §1
[22] = Oral bioavailability in rat; format: ADME, organism-based; conditions: in vivo; summary of the method: as §1
[23] = Cmax in po dosed rat; format: ADME, organism-based; design: route oral; conditions: in vivo; summary of the method: as §1
[24] = Thermodynamic solubility of the compound at pH 1; format: physicochemical; conditions: buffer
[25] = Volume of distribution at steady state in iv dosed rat; format: ADME, organism-based; conditions: in vivo, read-out: Vdss; summary of the method: as §1
[26] = Clearance in rat at 1.05 umol/kg, iv; format: ADME, organism-based; conditions: in vivo; summary of the method: as §1
[27] = Tmax in rat at 2.1 umol/kg, po; format: ADME, organism-based; conditions: in vivo; summary of the method: as §1
[28] = Volume of distribution at steady state in rat at 1.05 umol/kg, iv; format: ADME, organism-based; conditions: in vivo, read-out: Vdss; summary of the method: as §1
[29] = as §2; format: ADME, organism-based; conditions: in vivo, 2.1 umol/kg; summary of the method: as §1
[30] = as §3; format: ADME, organism-based, Plasma; conditions: plasma, 2.1 umol/kg; summary of the method: as §1
[31] = Tmax in ferret at 3.42 umol/kg, ig; format: ADME, organism-based, Mustela putorius furo; conditions: in vivo, po
Summary of the method: (§5)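 Ferret PK after intragastric dosing as a solution in PEG200/saline (50/50, v/v) at 3.42 μmol/kg, with one compound at 2.98 μmol/kg. Plasma levels were measured. Detection limits were 0.5 μM for roflumilast and <0.02 μM for its N-oxide metabolite.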

[32] = AUC total in ferret at 3.42 umol/kg, ig; format: ADME, organism-based, Mustela putorius furo; conditions: plasma, po; summary of the method: as §5
[33] = Half life in ferret at 3.42 umol/kg, ig; format: ADME, organism-based, Mustela putorius furo; conditions: in vivo, po; summary of the method: as §5
[34] = Cmax in ferret at 3.42 umol/kg, ig; format: ADME, organism-based, Mustela putorius furo; design: dose 3.42 umol/kg, route intragastric; conditions: in vivo, po; summary of the method: as §5

## O=C([O-])[C@H]1CC[C@H](c2cc3cccnc3c(-c3cccc(F)c3)n2)CC1.[K+]
[1]
  Cmax: 4.6 µM
[2]
  F: 52%
[3]
  AUC: 4408 µM·min
[4]
  Vd: 0.09 L/kg
[5]
  half-life: 9 h

## O=C(O)[C@H]1CC[C@H](c2cc3cccnc3c(-c3cccc(OC(F)(F)F)c3)n2)CC1
[6]
  inhibition: Dose-dependent effect

## O=C(O)C1CCN(c2cc3cccnc3c(-c3cccc(OC(F)(F)F)c3)n2)CC1
[7]
  IC50: 30 nM
[8]
  IC50: 371 nM
[9]
  solubility thermodynamic: 1950 µg/mL (≈ 4670 µM)
[10]
  IC50: 225 nM

## O=C(O)C1CCN(c2cc3cccnc3c(-c3cccc(Cl)c3)n2)CC1
[7]
  IC50: 30 nM
[11]
  IC50: 541 nM
[8]
  IC50: 364 nM
[9]
  solubility thermodynamic: 140 µg/mL (≈ 381 µM)
[10]
  IC50: 187 nM

## O=C(Nc1c(Cl)cncc1Cl)c1ccc(OC(F)F)c(OCC2CC2)c1 [ROFLUMILAST]
[6]
  ED50: 0.74 mg/kg
[12]
  ED50: 12.4 mg/kg
[13]
  Activity: Toxic

## O=C([O-])C1CCN(c2cc3cccnc3c(-c3cccc(F)c3)n2)CC1.[Na+]
[14]
  Tmax: 2.88 h
[15]
  AUC: 3919 µM·min
[16]
  F: 70%
[17]
  half-life: 17 h
[4]
  Vd: 0.24 L/kg

## O=C(O)c1ccc(-c2cc3cccnc3c(-c3ccc4nonc4c3)n2)cc1
[18]
  t1/2: 12 h
[19]
  AUC: 8.72 µM·h
[11]
  IC50: 67.6 nM
[20]
  clearance: 2.34 mL/min/kg
[21]
  Tmax: 3.5 h
[9]
  solubility thermodynamic: 2 µg/mL (≈ 5.43 µM)
[22]
  bioavailability: 8%
[23]
  Cmax: 2.4 µM
[24]
  Therm_solubility: 0.04 µg/mL
[25]
  Vd: 0.37 L/kg

## O=C(O)C1CCN(c2cc3cccnc3c(-c3cccc(F)c3)n2)CC1
[7]
  IC50: 51 nM
[11]
  IC50: 769 nM
[8]
  IC50: 587 nM
[9]
  solubility thermodynamic: > 4000 µg/mL
[10]
  IC50: 1330 nM

## O=C([O-])C1CCN(c2cc3cccnc3c(-c3cccc(OC(F)(F)F)c3)n2)CC1.[Na+]
[26]
  clearance: 0.98 mL/min/kg
[1]
  Cmax: 4.49 µM
[27]
  Tmax: 2.88 h
[28]
  Vd: 0.25 L/kg
[29]
  bioavailability: 149%
[30]
  AUC: 54.4 µM·h
[5]
  half-life: 7 h

## O=C(O)[C@H]1CC[C@H](c2cc3cccnc3c(-c3cccc(F)c3)n2)CC1
[7]
  IC50: 32 nM
[31]
  Tmax: 1.5 h
[11]
  IC50: 126 nM
[32]
  AUC: 59.3 µM·h
[6]
  ED50: 1.2 mg/kg
[33]
  half-life: 3.2 h
[8]
  IC50: 123 nM
[9]
  Therm_solubility: 920 µg/mL
[10]
  IC50: 34 nM
[12]
  ED50: 11.2 mg/kg
[34]
  Cmax: 12.3 µM
[13]
  Activity: Non-toxic
